Published values from different studies.
Compare with care: the assays were run in different laboratories.
Target: Serine/threonine-protein kinase tousled-like 2 (TLK2, Homo sapiens, UniProt Q86UE8)

Structure (SMILES)	effect on	action	method	tested at	measurement	result
Cc1ccc(C(=O)Nc2ccc(CN3CCN(C)CC3)c(C(F)(F)F)c2)cc1C#Cc1cnc2cccnn12	enzyme activity	inhibitor	–	23.5 nM	remaining activity	100%
CCCOc1ccc(OC)c(F)c1C(=O)c1ccc(C(=O)N[C@@H]2CNC[C@H]2NC(=O)c2ccc3[nH]ncc3c2)cc1	enzyme activity	inhibitor	–	10 µM	remaining activity	90%
CNC(=O)c1cc(Oc2ccc(NC(=O)Nc3ccc(Cl)c(C(F)(F)F)c3)cc2)ccn1	enzyme activity	inhibitor	–	0.3 µM	inhibition	-9%
COc1cccc2c(NCc3ccccc3)nc(-n3c(N)nc4ccccc43)nc12	target engagement in cells	inhibitor	chemoproteomics	20 mM	inhibition	-7.5%
O=C1NC(=O)c2cc(Nc3ccc(F)cc3)c(Nc3ccc(F)cc3)cc21	cell-free assay	–	–	0.5 µM	remaining signal	93.5%
Cc1cc(NC(=O)c2cccc3cc(-c4cccc5[nH]nc(N)c45)ccc23)ccc1F	enzyme activity	inhibitor	–	0.1 µM	activity vs control	100%
COc1cc(Nc2c(C#N)cnc3cc(OCCCN4CCN(C)CC4)c(OC)cc23)c(Cl)cc1Cl	cell-free assay	–	–	0.5 µM	remaining signal	92.2%
Nc1ncnc2occ(-c3ccc(NC(=O)Nc4cc(C(F)(F)F)ccc4F)cc3)c12	cell-free assay	inhibitor	–	20 µM	remaining signal	89%
Cc1ccc(NC(=O)c2ccc(C)c(C(F)(F)F)c2)cc1C#Cc1nn(C2CCC(O)CC2)c2ncnc(N)c12 (stereo not drawn)	cell-free assay	–	–	10 µM	remaining signal	93%
CN(C)c1ncnc(-c2ccc3nc(Nc4cc(CN5CCN(C(=O)CC(F)(F)F)CC5)ccn4)[nH]c3c2)c1Cl	cell-free assay	–	competition with immobilised ligand	1 µM	remaining binding	100%
CCCS(=O)(=O)Nc1ccc(F)c(C(=O)c2c[nH]c3ncc(-c4ccc(Cl)cc4)cc23)c1F	enzyme activity	inhibitor	–	1 µM	inhibition	< 10%
CNC(=O)Nc1ccc2c(c1)CC[C@@]21OC(=O)N(CC(=O)N(Cc2ccc(F)cc2)[C@@H](C)C(F)(F)F)C1=O	cell-free assay	–	competition with immobilised ligand	1 µM	remaining binding	100%
O=C(Nc1cnn(-c2csc(C(=O)NC3COC3)c2)c1)Nc1ccccc1Cl	enzyme activity	inhibitor	–	5 µM	remaining activity	99.1%
O=C(Nc1cnc(Oc2ccc(F)cc2)nc1)N1CCc2ncccc2[C@@H]1c1ccc(F)cc1	cell-free assay	–	competition with immobilised ligand	1 µM	remaining binding	89%
Cc1ccc(C(=O)NCc2ccsc2)cc1C#Cc1cn(C(C)C)c2ncnc(N)c12	enzyme activity	inhibitor	–	1 µM	activity vs control	97%
CCC(=O)N[C@@H]1CC[C@H](C(=O)N(C)c2ccc(-c3nc4ccccc4o3)cc2)C1	cell-free assay	–	competition with immobilised ligand	1 µM	remaining binding	100%
COc1cc(Cl)c(C(=O)N[C@@H](CN[C@H]2CC[C@@H](N)CC2)Cc2ccc(C#N)cc2)cc1-c1ccc(CN[C@H](C)c2ccc(C)cc2)o1	enzyme activity	inhibitor	–	1 µM	remaining activity	94%
O=C1NC(c2ccccn2)Sc2ccccc21 (stereo not drawn)	cell-free assay	–	competition with immobilised ligand	1 µM	remaining binding	96%
CC(C)(C)c1nc(-c2cccc(NS(=O)(=O)c3c(F)cccc3F)c2F)c(-c2ccnc(N)n2)s1	enzyme activity	inhibitor	radiometric	1 µM	remaining activity	96%
O=C(Nc1cccnn1)N1CC(C/C=C/c2cncc(Oc3ccc(C(F)(F)F)cn3)n2)C1	cell-free assay	–	competition with immobilised ligand	1 µM	remaining binding	100%
C[S+]([O-])c1ccc(-c2nc(-c3ccncc3)c(-c3ccc(F)cc3)[nH]2)cc1 (stereo not drawn)	cell-free assay	–	–	0.5 µM	remaining signal	96.5%
